This is an account of results in ChEMBL document CHEMBL1933024, “In vitro antibacterial activity of sphaeropsidins and chemical derivatives toward Xanthomonas oryzae pv. oryzae, the causal agent of rice bacterial blight” (2011).

Holding throughout (format): functional
The test system of assay [1] is Xanthomonas oryzae pv. oryzae. In words: Antibacterial activity against Xanthomonas oryzae pv. oryzae XKK.12 assessed as growth inhibition at 6 X 10^-3 M measured after 1 to 2 days. The following applies: for zone of inhibition at 6000 µM: read-out: IZ. The gist of the method:
(§1)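 Agar well diffusion. Each pathogen culture was mixed with top agar (PSA, KB or LB; 0.75% w/v agar) at 45 °C, 50 µL culture per 10 mL, and poured over LB plates bearing wells. Compound (25 or 100 µg in 50 µL DMSO) was added to the wells; 50 µL DMSO served as negative control. Plates were incubated at 30 °C for 1–2 days. The inhibition zone was measured in mm, including the 4 mm well. Three repeats, SD.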

Assay [2] concerns Xanthomonas oryzae pv. oryzae. In words: Antibacterial activity against Xanthomonas oryzae pv. oryzae XKK.12 assessed as growth inhibition at 1.5 X 10^-3 M measured after 1 to 2 days. The essentials: as §1
The subject of assay [3] is Xanthomonas oryzae pv. oryzae. Kind of assay: Antibacterial activity against Xanthomonas oryzae pv. oryzae XKK.12 assessed as growth inhibition at 6 X 10^-3 measured after 1 to 2 days relative to ampicillin.
For assay [4], the system named is Xanthomonas oryzae pv. oryzae. In words: Antibacterial activity against Xanthomonas oryzae pv. oryzae XKK.12 assessed as growth inhibition at 25 to 100 ug measured after 1 to 2 days. The essentials: as §1
Assay [5] has as its system Xanthomonas oryzae pv. oryzae. Kind of assay: Bactericidal activity against Xanthomonas oryzae pv. oryzae XKK.12 assessed as decrease in survival rate at 0.5 to 1.5 X 10^-4 M measured after 6 to 24 hrs.
Assay [6] has as its system Xanthomonas oryzae pv. oryzae. In words: Bactericidal activity against Xanthomonas oryzae pv. oryzae XKK.12 assessed as growth inhibition at 0.5 to 1.5 X 10^-4 M measured after 6 to 24 hrs.
Assay [7] has as its system Xanthomonas oryzae pv. oryzae. Kind of assay: Antibacterial activity against Xanthomonas oryzae pv. oryzae XKK.12 assessed as growth inhibition at 5.2 X 10^-3 M measured after 1 to 2 days. The essentials:
as §1

Assay [8] relates to Pseudomonas fuscovaginae. Kind of assay: Antibacterial activity against Pseudomonas fuscovaginae UPB0736 assessed as growth inhibition at 25 to 100 ug measured after 1 to 2 days. The essentials: as §1
Assay [9] has as its system Burkholderia glumae. Kind of assay: Antibacterial activity against Burkholderia glumae AU6208 assessed as growth inhibition at 25 to 100 ug measured after 1 to 2 days. The gist of the method:
as §1

In assay [10] the test system is Xanthomonas oryzae pv. oryzae. In words: Antibacterial activity against Xanthomonas oryzae pv. oryzae XKK.12 assessed as growth inhibition at 1.3 X 10^-3 M measured after 1 to 2 days. The essentials: as §1
The subject of assay [11] is Xanthomonas oryzae pv. oryzae. In words: Antibacterial activity against Xanthomonas oryzae pv. oryzae XKK.12 assessed as growth inhibition at 5.2 X 10^-3 measured after 1 to 2 days relative to ampicillin.
For assay [12], the system named is Xanthomonas oryzae pv. oryzae. In words: Bacteriostatic activity against Xanthomonas oryzae pv. oryzae XKK.12 assessed as growth inhibition at 0.5 to 1.5 X 10^-4 M measured after 1 to 2 days.
Assay [13] relates to Xanthomonas oryzae pv. oryzae. Kind of assay: Antibacterial activity against Xanthomonas oryzae pv. oryzae XKK.12 assessed as growth inhibition at 5.7 X 10^-3 M measured after 1 to 2 days. The following applies: read-out: IZ. The gist of the method: as §1
For assay [14], the system named is Xanthomonas oryzae pv. oryzae. In words: Antibacterial activity against Xanthomonas oryzae pv. oryzae XKK.12 assessed as growth inhibition at 2 X 10^-3 M measured after 1 to 2 days. The following applies: read-out: IZ. The gist of the method: as §1
Assay [15] concerns Xanthomonas oryzae pv. oryzae. In words: Antibacterial activity against Xanthomonas oryzae pv. oryzae XKK.12 assessed as growth inhibition at 2 X 10^-3 measured after 1 to 2 days relative to ampicillin.
In assay [16] the test system is Xanthomonas oryzae pv. oryzae. In words: Antibacterial activity against Xanthomonas oryzae pv. oryzae XKK.12 assessed as growth inhibition at 0.5 X 10^-3 M measured after 1 to 2 days. The gist of the method: as §1
For assay [17], the system named is Xanthomonas oryzae pv. oryzae. Kind of assay: Antibacterial activity against Xanthomonas oryzae pv. oryzae XKK.12 assessed as growth inhibition at 1.4 X 10^-3 M measured after 1 to 2 days. The essentials:
as §1

Assay [18] deals with Xanthomonas oryzae pv. oryzae. In words: Antibacterial activity against Xanthomonas oryzae pv. oryzae XKK.12 assessed as growth inhibition at 5.6 X 10^-3 M measured after 1 to 2 days. The gist of the method:
as §1

Assay [19] has as its system Xanthomonas oryzae pv. oryzae. In words: Antibacterial activity against Xanthomonas oryzae pv. oryzae XKK.12 assessed as growth inhibition at 1.0 X 10^-3 M measured after 1 to 2 days. The essentials:
as §1

Assay [20] concerns Xanthomonas oryzae pv. oryzae. In words: Antibacterial activity against Xanthomonas oryzae pv. oryzae XKK.12 assessed as growth inhibition at 4 X 10^-3 M measured after 1 to 2 days. The gist of the method:
as §1

Activity calls are given as the source filed them. The rule behind the calls is not given here.

For `C=C[C@]1(C)C=C2C(=O)[C@@]3(O)OC(=O)[C@@]4(CCCC(C)(C)[C@H]34)[C@@]2(O)CC1` [SPHAEROPSIDIN A], the zone of inhibition at 6000 µM in assay [1] came to 25.5 mm. Also, the zone of inhibition at 1500 µM in assay [2] (read-out: IZ) came out at 18.3 mm. Besides, the “growth inhibition (GI)” value in assay [3] came out at 49%. Moreover, the result in [4], in assay [5] and in assay [6] was Active.
Regarding `CC[C@]1(C)C=C2[C@@H](OC(C)=O)[C@@]3(O)OC(=O)[C@@]4(CCCC(C)(C)[C@H]34)[C@@]2(O)CC1`, the “inhibition zone (IZ)” value in [7] and in assay [10] was “inactive” in each case. Further, the outcome in [8] and in assay [9] was inactive.
As to `C=C[C@]1(C)C=C2C3(CO3)C(=O)[C@H]3C(C)(C)CCC[C@]3(C(=O)OC)[C@@]2(O)CC1` (some centres undefined), the “inhibition zone (IZ)” value in assay [7] and in assay [10] was “inactive” throughout. Further, the result in [8] and in [9] was inactive.
For `C=C[C@]1(C)C=C2C(=O)[C@@]3(OC(C)=O)OC(=O)[C@@]4(CCCC(C)(C)[C@H]34)[C@@]2(O)CC1`, the zone of inhibition at 5200 µM in assay [7] (read-out: IZ) amounted to 20.7 mm. In addition, the outcome in [8] and in [9] was inactive. The “inhibition (INH)” value in [11] is 39.8%. The result in assay [12] and in assay [6] was Active. In [10] (read-out: IZ), the zone of inhibition at 1300 µM was determined as 15.8 mm.
Regarding `CC1(C)S[C@@H]2[C@H](NC(=O)[C@H](N)c3ccccc3)C(=O)N2[C@H]1C(=O)O` [AMPICILLIN], the zone of inhibition at 5700 µM in assay [13] was determined as 52 mm.
In the case of `C=C[C@]1(C)C=C2C3(CO3)C(=O)[C@H]3C(C)(C)CCC[C@]3(C(=O)OC)[C@@]2(OC)CC1` (some centres undefined), the “inhibition zone (IZ)” value in assay [7] and in assay [10] was “inactive” in each case. The outcome in [8] and in assay [9] was inactive.
With `C=C[C@@]1(C)CCC2=C(C(=O)[C@@]3(OC(C)=O)OC(=O)[C@@]24CCCC(C)(C)[C@H]34)C1OC(C)=O` (some centres undefined), the outcome in assay [8] and in assay [9] was inactive. Further, the outcome in assay [12] was Active. In addition, in assay [14], the zone of inhibition at 2000 µM was 15.3 mm. In addition, in [15], the “inhibition (INH)” value turned out to be 29.4%. In assay [16], the “inhibition zone (IZ)” value was “inactive”.
As for `C=C[C@]1(C)C=C2[C@@H](O)C[C@H]3C(C)(C)CCC[C@]3(C(=O)O)[C@@]2(O)CC1`, the “inhibition zone (IZ)” value in assay [1] and in assay [2] was “inactive” in each case. In addition, the outcome in assay [8] and in assay [9] was inactive.
Consider `C=C[C@]1(C)C=C2[C@@H](O)C(=O)[C@H]3C(C)(C)CCC[C@]3(C(=O)OC)[C@@]2(O)CC1`, for which the “inhibition zone (IZ)” value in assay [17] and in [18] was “inactive” each time. Besides, the outcome in assay [8] and in assay [9] was inactive.
In the case of `C=C[C@@]1(C)CC[C@@]2(O)C(=C1C)C(=O)C(=O)[C@H]1C(C)(C)CCC[C@@]12C(=O)OC`, the “inhibition zone (IZ)” value in assay [17] and in assay [18] was “inactive” in each case. For the same compound, the result in assay [8] and in assay [9] was inactive.
For the compound `C=C[C@]1(C)C=C(C=O)[C@@]2(CC1)OC(=O)[C@H]1C(C)(C)CCC[C@@]12C(=O)O`, the “inhibition zone (IZ)” value in assay [1] and in assay [2] was “inactive” in each case. Moreover, the outcome in assay [8] and in assay [9] was inactive.
As to `C=C[C@]1(C)C=C2C(=O)C[C@H]3C(C)(C)CCC[C@]3(C(=O)O)[C@@]2(O)CC1`, the “inhibition zone (IZ)” value in assay [1] and in assay [2] was “inactive” in each case. Moreover, the outcome in assay [8] and in assay [9] was inactive.
For the compound `C=C[C@]1(C)C=C2[C@@H](OC(C)=O)[C@@]3(O)OC(=O)[C@@]4(CCCC(C)(C)[C@H]34)[C@@]2(O)CC1`, the “inhibition zone (IZ)” value in assay [19] and in assay [20] was “inactive” in each case. Also, the outcome in assay [8] and in assay [9] was inactive.
For the compound `C=C[C@]1(C)C=C2C(=O)C[C@H]3C(C)(C)CCC[C@]3(C(=O)OC)[C@@]2(O)CC1`, the “inhibition zone (IZ)” value in assay [1] and in assay [2] was “inactive” each time. The result in assay [8] and in [9] was inactive.
In the case of `C=C[C@]1(C)C=C2[C@@H](O)[C@@]3(O)OC(=O)[C@@]4(CCCC(C)(C)[C@H]34)[C@@]2(O)CC1`, the “inhibition zone (IZ)” value in assay [1] and in assay [2] was “inactive” in each case. The outcome in assay [8] and in assay [9] was inactive.
For the compound `CC[C@]1(C)C=C2[C@@H](O)[C@@]3(O)OC(=O)[C@@]4(CCCC(C)(C)[C@H]34)[C@@]2(O)CC1`, the zone of inhibition at 6000 µM in assay [1] was determined as 8.9 mm. Also, the “inhibition zone (IZ)” value in assay [2] was “inactive”. For the same compound, the result in assay [8], in [12] and in assay [9] was inactive.
Take `CC[C@]1(C)C=C2C(=O)[C@@]3(O)OC(=O)[C@@]4(CCCC(C)(C)[C@H]34)[C@@]2(O)CC1`: the zone of inhibition at 6000 µM in [1] came to 11.6 mm. Also, the “inhibition zone (IZ)” value in [2] is “inactive”. Moreover, the result in assay [8] and in assay [9] was inactive. In addition, in assay [12], the result was Active. The “growth inhibition (GI)” value in assay [3] is recorded as 22.3%.
As for `C=C[C@@]1(C)CC[C@]2(O)[C@@]3(C(=O)OC)CCCC(C)(C)[C@@H]3C(=O)C(=O)[C@@]23C[C@@H]13`, the “inhibition zone (IZ)” value in assay [7] and in assay [10] was “inactive” throughout. Besides, the result in assay [8] and in assay [9] was inactive.
